Published values gathered from unrelated publications.
Each line is one published result; the experiments were not run side by side.
Cell line: HepG2
Observed: cell growth or viability

The inhibition of O=C(CN1C(=O)/C(=C/c2cccc(F)c2)SC1=S)Nc1ccccc1 is reported as 7.27% (MTT; 10 µM).
The inhibition of Cc1cc(Nc2ccc(C(=O)N/N=C/c3cccc(Oc4ccccc4)c3)cc2)c2cccc(O)c2n1 is reported as 51.7% (MTT; 20 µM).
Cc1cc(=O)oc2ccc(-c3cc(-c4cccc(Cl)c4)nc(N)n3)c(O)c12 gave an inhibition of 0% (MTT; 8 µg/mL; 72 h).
With O=C(CN1C(=O)/C(=C/c2cccs2)SC1=S)Nc1ccccc1 the inhibition was 11.8% (MTT; 10 µM).
Cc1cc(Nc2ccc(C(=O)N/N=C/c3ccnc(Cl)c3)cc2)c2cccc(O)c2n1 gave an inhibition of 42.4% (MTT; 20 µM).
Cc1ccc(-c2cc(-c3ccc4oc(=O)cc(C)c4c3O)nc(N)n2)cc1 has an inhibition of 0% (MTT; 2 µg/mL; 72 h).
With Cc1cc(Nc2ccc(C(=O)N/N=C/c3ccc[nH]3)cc2)c2cccc(O)c2n1 the inhibition was 43.9% (MTT; 20 µM).
CCOC(=O)c1c(C)ncn1CC(c1cn(C)c2ccc([N+](=O)[O-])cc12)c1cn(C)c2ccc([N+](=O)[O-])cc12 gave an inhibition of 10.2% (MTS; 20 µM; 24 h).
The inhibition of Cc1cc(Nc2ccc(C(=O)N/N=C/C3CCCCC3)cc2)c2cccc(O)c2n1 is reported as 45.4% (MTT; 20 µM).
CCCCCCCCCCCCCCCCOP(=O)([O-])OCC[N+](C)(C)C has an inhibition of 37.9% (MTS; 20 µM; 24 h).
O=C(CN1C(=O)/C(=C/c2ccc(Cl)cc2Cl)SC1=S)Nc1ccccc1 gave an inhibition of 8.03% (MTT; 10 µM).
Cc1cc(=O)oc2ccc(-c3cc(-c4ccc(Br)cc4)nc(N)n3)c(O)c12 gave an inhibition of 0% (MTT; 2 µg/mL; 72 h).
The inhibition of CCOc1ccc(/C=C2\SC(=S)N(CC(=O)Nc3ccccc3)C2=O)cc1 is reported as 34.3% (MTT; 10 µM).
The inhibition of Cc1cccc(/C=N/NC(=O)c2ccc(Nc3cc(C)nc4c(O)cccc34)cc2)n1 is reported as 45.4% (MTT; 20 µM).
For O=C(CN1C(=O)/C(=C/c2ccc(C(F)(F)F)cc2)SC1=S)Nc1ccccc1, the inhibition was 11.2% (MTT; 10 µM).
For Cc1cc(=O)oc2ccc(-c3cc(-c4cccs4)nc(N)n3)c(O)c12, the inhibition was 14% (MTT; 32 µg/mL; 72 h).
O=C(CN1C(=O)/C(=C/c2ccc(Cl)cc2)SC1=S)Nc1ccccc1 has an inhibition of 21.2% (MTT; 10 µM).
For COc1ccc(/C=N/NC(=O)c2ccc(Nc3cc(C)nc4c(O)cccc34)cc2)cc1O, the inhibition was 34.6% (MTT; 20 µM).
